Experiment [1] relates to MCF7. The experiment is described as follows: Induction of apoptosis in human MCF7 cells assessed as viable cells at 8 uM after 12 hrs by annexin V-FITC/propidium iodide staining-based flow cytometry (reference value: 85.4%). Format: functional. The following applies: MCF7, 12 h, read-out: Activity. Summed up: (§1)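 MCF-7 cells were plated at 5.0 × 10^6 cells/mL and held 12 or 24 h at 37 °C. Exponentially growing cells then received complete medium (blank) or compound at 0, 2, 4 or 8 for 12 or 24 h. Harvested cells were stained with Annexin V-FITC/PI and analysed by flow cytometry. Quadrants were scored as live, early apoptotic (annexin+/PI−), late apoptotic (double positive) and damaged (PI+ only).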
(In flow cytometry, cells or beads pass a laser one at a time.)

The subject of experiment [2] is MCF7. The experiment can be described thus: Induction of apoptosis in human MCF7 cells assessed as necrotic cells at 4 uM after 24 hrs by annexin V-FITC/propidium iodide staining-based flow cytometry (reference value: 6.2%). Format: functional. In short, it runs like this:
as §1

The test system of experiment [3] is MCF7. The experiment can be described thus: Induction of apoptosis in human MCF7 cells assessed as early apoptotic cells at 8 uM after 24 hrs by annexin V-FITC/propidium iodide staining-based flow cytometry (reference value: 4.5%). The experiment is classed as functional. Summed up:
as §1

Experiment [4] deals with MCF7. The experiment can be described thus: Induction of apoptosis in human MCF7 cells assessed as viable cells at 8 uM after 24 hrs by annexin V-FITC/propidium iodide staining-based flow cytometry (reference value: 87.1%). The experiment is classed as functional. The following applies: MCF7, 24 h, read-out: Activity.
The test system of experiment [5] is MCF7. The experiment is described as follows: Induction of apoptosis in human MCF7 cells after 12 to 24 hrs by annexin V-FITC/propidium iodide staining-based flow cytometry. Format: functional, cell-based. In short, it runs like this:
as §1

Experiment [6] concerns MCF7. The experiment can be described thus: Induction of apoptosis in human MCF7 cells at 2 to 8 uM by annexin V-FITC/propidium iodide staining-based flow cytometry. Format: functional, cell-based. The following applies: TDE = time-dependent effect.
In experiment [7] the test system is MCF7. The experiment can be described thus: Cell cycle arrest in human MCF7 cells assessed as accumulation at S phase at 2 uM after 12 hrs by propidium iodide staining-based flow cytometry (reference value: 26.65%). Format: functional.
The subject of experiment [8] is MCF7. The experiment is described as follows: Cell cycle arrest in human MCF7 cells assessed as accumulation at G2/M phase at 2 uM after 12 hrs by propidium iodide staining-based flow cytometry (reference value: 16.53%). Format: functional.
Experiment [9] relates to MCF7. The experiment is described as follows: Cell cycle arrest in human MCF7 cells assessed as accumulation at G1/G0 phase at 4 uM after 12 hrs by propidium iodide staining-based flow cytometry (reference value: 60.51%). Format: functional.
For experiment [10], the system named is MCF7. The experiment is described as follows: Cell cycle arrest in human MCF7 cells assessed as accumulation at S phase at 4 uM after 12 hrs by propidium iodide staining-based flow cytometry (reference value: 26.65%). Format: functional.
In experiment [11] the test system is MCF7. The experiment is described as follows: Cell cycle arrest in human MCF7 cells assessed as accumulation at G1/G0 phase at 2 uM after 24 hrs by propidium iodide staining-based flow cytometry (reference value: 46.77%). The experiment is classed as functional.
Experiment [12] relates to MCF7. The experiment can be described thus: Cell cycle arrest in human MCF7 cells assessed as accumulation at S phase at 2 uM after 24 hrs by propidium iodide staining-based flow cytometry (reference value: 40.08%). Format: functional.
Experiment [13] concerns MCF7. The experiment is described as follows: Cell cycle arrest in human MCF7 cells assessed as accumulation at G2/M phase at 4 uM after 24 hrs by propidium iodide staining-based flow cytometry (reference value: 16.27%). Format: functional.
Experiment [14] relates to MCF7. The experiment is described as follows: Cell cycle arrest in human MCF7 cells assessed as accumulation at G2/M phase at 8 uM after 24 hrs by propidium iodide staining-based flow cytometry (reference value: 16.27%). Format: functional.
For experiment [15], the system named is MGC-803. The experiment can be described thus: Cytotoxicity against human MGC803 cells after 72 hrs by MTT assay. Format: functional, cell-based. To be noted: MGC-803, 72 h. In short, it runs like this:
(§2)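 Cells were grown in RPMI1640 and seeded at 5 × 10^3 cells/well, then left 24 h at 37 °C. Medium was replaced with fresh medium holding a range of compound concentrations, from 10 mM DMSO stocks with final DMSO at most 0.1%. Exposure lasted 72 h. MTT (5 mg/mL) was added for 4 h at 37 °C, formazan was dissolved in DMSO and A570 was read. IC50 came from dose-response curves as mean ± SD of three independent experiments.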
(In general: Tetrazolium assays rely on reduction of a dye to a coloured formazan, in cell work by metabolically active cells.)

Experiment [16] can be described thus: Cytotoxicity against human EC9706 cells after 72 hrs by MTT assay. The following applies: EC9706, 72 h. Format: functional, cell-based. In short, it runs like this: as §2
The nature of experiment [17]: Cytotoxicity against human GES-1 cells after 72 hrs by MTT assay. The experiment is classed as cell-based. The following applies: GES1, 72 h.
The test system of experiment [18] is HEK293. The experiment can be described thus: Cytotoxicity against human HEK293 cells after 72 hrs by MTT assay. To be noted: HEK293, 72 h. Format: cell-based.
In experiment [19] the test system is MCF7. The experiment is described as follows: Induction of apoptosis in human MCF7 cells assessed as necrotic cells at 4 uM after 12 hrs by annexin V-FITC/propidium iodide staining-based flow cytometry (reference value: 4.7%). Format: functional. Summed up: as §1
Experiment [20] has as its system MCF7. The experiment can be described thus: Induction of apoptosis in human MCF7 cells assessed as early apoptotic cells at 8 uM after 12 hrs by annexin V-FITC/propidium iodide staining-based flow cytometry (reference value: 7.2%). Format: functional. In short, it runs like this: as §1

A word on the IC50: it is the concentration at which inhibition is half-maximal. Read a low IC50 as greater potency.

Molecules are shown by their SMILES.

For `O=C(CSC(=S)N[C@H]1CCOC1=O)Nc1ccc(C(=O)/C=C/c2ccccc2Cl)cc1`, the viability at 8 µM in experiment [1] is 75.9%; in experiment [4], 46%. The Activity in experiment [2] is 4.1%; in [3] it was 43.2%; in experiment [5] it was “Dose-dependent effect”; in [6], “tde”; in [7] it was 23.92%; in experiment [8] it was 18.26%. The Activity is given as 58.39% in experiment [9]; 24.4% in experiment [10]; 40.44% in experiment [11]; 32.7% in experiment [12]; 47.37% in [13]; 63.06% in experiment [14]. Besides, the Activity in [19] came out at 5.6%; in experiment [20], 19%. For the same compound, the IC50 in experiment [15] was found to be 12.3 µM; in experiment [16], 34.1 µM; in experiment [17], 23.5 µM; in experiment [18], 21.1 µM.

The values above are taken from ChEMBL document CHEMBL3414565, “Discovery of novel AHLs as potent antiproliferative agents” (Eur J Med Chem, 2015).
